Results reported in ChEMBL document CHEMBL4017532, “Multifunctional Hybrid Compounds Derived from 2-(2,5-Dioxopyrrolidin-1-yl)-3-methoxypropanamides with Anticonvulsant and Antinociceptive Properties” (J Med Chem, 2017).
Activity calls are given as the source filed them.

Experiments:
[1] = Retention time of the compound by LC-MS method
[2] = system: Liver; assay: Drug level in human liver microsomes treated with 1-{1-[4-(3-Chlorophenyl)piperazin-1-yl]-3-methoxy-1-oxopropan-2-yl}pyrrolidine-2,5-dione preincubated for 5 mins followed by NADPH addition measured after 2 hrs by LC-MS method; format: ADME, microsome
[3] = system: Mus musculus; assay: Anticonvulsant activity in ip dosed Albino Swiss CD-1 mouse assessed as protection against 32 mA current-induced seizure treated up to 2 hrs prior to 6-Hz current induction measured at time to peak effect; format: functional; settings: Swiss CD-1, ip
[4] = system: Mus musculus; assay: Anticonvulsant activity in Albino Swiss CD-1 mouse assessed as protection against maximal electroshock-induced seizures at 100 mg/kg, ip pretreated up to 2 hrs followed by 50 Hz current induction for […] relative to control; format: functional
[5] = system: Mus musculus; assay: Protection index, ratio of TD50 for neurotoxicity in ip dosed Albino Swiss CD-1 mouse to ED50 for ip dosed Albino Swiss CD-1 mouse model of 6 Hz-induced siezures
Method in brief: (§1)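 Acute neurological toxicity after ip dosing (1% Tween 80 suspension) was assessed in the mouse chimney test. TD50 with 95% confidence limits was derived by probit analysis. Protective index is TD50 from the chimney test divided by ED50 from the MES, scPTZ or 6 Hz test.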

[6] = Neurotoxicity in ip dosed Albino Swiss CD-1 mouse assessed as induction of motor impairment measured up to 60 secs by chimney test; format: toxicity, organism-based; settings: in vivo; method in brief: as §1
[7] = system: Mus musculus; assay: Anticonvulsant activity in Albino Swiss CD-1 mouse assessed as protection against maximal electroshock-induced seizures by measuring time to peak effect at 100 mg/kg, ip pretreated up to 2 hrs followed by 50 Hz current induction for […]; format: functional
[8] = system: Mus musculus; assay: Anticonvulsant activity in Albino Swiss CD-1 mouse assessed as protection against 6 Hz current-induced seizure at 100 mg/kg, ip pretreated up to 2 hrs followed by 6 Hz current induction for 3 secs relative to control; format: functional
[9] = system: Mus musculus; assay: Anticonvulsant activity in Albino Swiss CD-1 mouse assessed as protection against 6 Hz current-induced seizure at 100 mg/kg, ip pretreated up to 0.5 hrs followed by 6 Hz current induction for 3 secs relative to control; format: functional
[10] = system: Mus musculus; assay: Protection index, ratio of TD50 for neurotoxicity in ip dosed Albino Swiss CD-1 mouse to ED50 for ip dosed maximal electroshock induced seizure Albino Swiss CD-1 mouse; method in brief: as §1
[11] = system: Mus musculus; assay: Anticonvulsant activity in ip dosed Albino Swiss CD-1 mouse assessed as protection against maximal electroshock-induced seizures pretreated up to 2 hrs followed by 50 Hz current induction for […] measured at time to peak effect; format: functional; settings: Swiss CD-1, ip
[12] = target: Cytochrome P450 3A4 (Homo sapiens, UniProt P08684); assay: Inhibition of human CYP3A4 assessed as reduction in luciferin-PPXE conversion to D-luciferin at 12.5 to 25 uM by luminescence assay; format: ADME
Method in brief: (§2)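 P450-Glo luminescence assays used recombinant human CYP3A4 or CYP2D6 with conversion of luciferin-PPXE to D-luciferin. Ketoconazole (CYP3A4) and quinidine (CYP2D6) served as reference inhibitors.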

[13] = system: Mus musculus; assay: Anticonvulsant activity in Albino Swiss CD-1 mouse assessed as inhibition of pentylenetetrazole-induced seizures at 100 mg/kg, ip administered up to 2 hrs prior to PTZ induction measured after 30 mins relative to control; format: functional; parameters: scale not given: the % may be the effect or the level left
[14] = target: Cytochrome P450 2D6 (Homo sapiens, UniProt P10635); assay: Inhibition of human CYP2D6 assessed as reduction in luciferin-PPXE conversion to D-luciferin at 12.5 to 25 uM by luminescence assay; format: ADME; method in brief: as §2
[15] = system: Mus musculus; assay: Analgesic activity in Albino Swiss CD-1 mouse assessed as increase in pain response latency administered at 4 mg/kg, ip treated up to 90 mins prior to tet by hot plate assay; format: functional, organism-based
Method in brief: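 Adult male Albino Swiss CD-1 mice (18−25 g), 6−12 per group, each used once. Drug given ip suspended in 1% aqueous Tween 80; vehicle controls received Tween 80. Mice were put back on the hot plate at 15, 30, 45, 60 and 90 min after dosing, and latency to pain reaction was recorded. Data are means ± SEM, analysed by ANOVA with post hoc tests.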

[16] = system: Mus musculus; assay: Analgesic activity in Albino Swiss CD-1 mouse assessed as increase in pain response latency administered at 150 mg/kg, ip treated up to 90 mins prior to tet by hot plate assay; format: functional, organism-based
Method in brief: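 Male CD-1 mice, 18–25 g, 6–12 per group, given test agents as 1% aqueous Tween 80 suspension ip. Doses were 50, 100 or 150 mg/kg, with morphine hydrochloride at 4 mg/kg as reference. Mice were placed on the hot plate 15, 30, 45, 60 and 90 min after dosing, and latency to pain reaction was recorded.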

[17] = system: Mus musculus; assay: Antinociceptive activity in Albino Swiss CD-1 mouse assessed as inhibition of formalin-induced neurogenic pain response at 100 mg/kg, ip administered 30 mins before formalin injection measured up to 5 mins relative to control; format: functional; settings: Swiss CD-1, ip
Method in brief: (§3)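 Male CD-1 mice were given test agents ip 30 min before subcutaneous intraplantar formalin. Doses were 12.5, 25 or 50 mg/kg, or 100, 150 or 200 mg/kg for the reference. Vehicle was 1% Tween 80 at 10 mL/kg. Paw licking time was recorded in phase I (0–5 min) and phase II (15–30 min). Data are mean ± SEM of 8–10 mice, by Dunnett's test. ED50 was obtained by log-probit analysis with 95% confidence limits.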

[18] = system: Mus musculus; assay: Antiallodynic activity in oxaliplatin-induced Albino Swiss CD-1 mouse model of peripheral neuropathy assessed as elevation in pain sensitivity threshold at 150 mg/kg, ip administered 30 mins prior to oxaliplatin challenge relative to control; format: functional
Method in brief: (§4)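 Male CD-1 mice, 18–25 g, that had developed oxaliplatin-induced tactile allodynia were dosed ip 30 min before testing. Doses were 25, 50 or 100 mg/kg, or 50, 100 or 150 mg/kg for the reference. Vehicle was 1% aqueous Tween 80. Paw-withdrawal force was measured by von Frey filaments. Data are mean ± SEM, analysed by repeated-measures ANOVA with Dunnett's test against oxaliplatin plus vehicle mice.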

[19] = system: Mus musculus; assay: Antinociceptive activity in Albino Swiss CD-1 mouse assessed as inhibition of capsaicin-induced nociception by measuring time spent licking injected paw at 200 mg/kg, ip administered 30 mins mins prior to capsaicin challenge measured for 5 mins relative to control; format: functional; settings: Swiss CD-1, ip
Method in brief: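 Mice (male CD-1, 18–25 g) were pretreated ip 30 min before intraplantar capsaicin. Doses were 25, 50 or 100 mg/kg, or 100, 150 or 200 mg/kg for the reference. Vehicle was 1% Tween 80 at 10 mL/kg. Duration of nociceptive response was scored over 5 min after injection. Data are mean ± SEM of 8–10 mice, by one-way ANOVA with Dunnett's test against vehicle.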

[20] = system: Mus musculus; assay: Anticonvulsant activity in Albino Swiss CD-1 mouse assessed as inhibition of pentylenetetrazole-induced seizures by measuring time to peak effect at 100 mg/kg, ip administered up to 2 hrs prior to PTZ induction measured for 30 mins; format: functional
[21] = system: Mus musculus; assay: Antinociceptive activity in Albino Swiss CD-1 mouse assessed as inhibition of formalin-induced neurogenic pain response at 200 mg/kg, ip administered 30 mins before formalin injection measured up to 5 mins relative to control; format: functional; settings: Swiss CD-1, ip; method in brief: as §3
[22] = system: Mus musculus; assay: Antinociceptive activity in Albino Swiss CD-1 mouse assessed as inhibition of formalin-induced neurogenic pain response at 150 mg/kg, ip administered 30 mins before formalin injection measured up to 5 mins relative to control; format: functional; settings: Swiss CD-1, ip; method in brief: as §3
[23] = system: Mus musculus; assay: Antiallodynic activity in oxaliplatin-induced Albino Swiss CD-1 mouse model of peripheral neuropathy assessed as elevation in pain sensitivity threshold at 50 mg/kg, ip administered 30 mins prior to oxaliplatin challenge relative to control; format: functional; method in brief: as §4
[24] = system: Mus musculus; assay: Antiallodynic activity in oxaliplatin-induced Albino Swiss CD-1 mouse model of peripheral neuropathy assessed as elevation in pain sensitivity threshold at 100 mg/kg, ip administered 30 mins prior to oxaliplatin challenge relative to control; format: functional; method in brief: as §4
[25] = system: Liver; assay: Drug level in human liver microsomes treated with 1-{1-[4-(4-Trifluoromethylphenyl)piperazin-1-yl]-3-methoxy-1-oxopropan-2-yl}pyrrolidine-2,5-dione preincubated for 5 mins followed by NADPH addition measured after 2 hrs by LC-MS method; format: ADME, microsome
[26] = system: Liver; assay: Drug level in human liver microsomes treated with 1-{1-[4-(3-Trifluoromethylphenyl)piperazin-1-yl]-3-methoxy-1-oxopropan-2-yl}pyrrolidine-2,5-dione preincubated for 5 mins followed by NADPH addition measured after 2 hrs by LC-MS method; format: ADME, microsome

Cytochrome P450 3A4, sequence (P08684 whole entry): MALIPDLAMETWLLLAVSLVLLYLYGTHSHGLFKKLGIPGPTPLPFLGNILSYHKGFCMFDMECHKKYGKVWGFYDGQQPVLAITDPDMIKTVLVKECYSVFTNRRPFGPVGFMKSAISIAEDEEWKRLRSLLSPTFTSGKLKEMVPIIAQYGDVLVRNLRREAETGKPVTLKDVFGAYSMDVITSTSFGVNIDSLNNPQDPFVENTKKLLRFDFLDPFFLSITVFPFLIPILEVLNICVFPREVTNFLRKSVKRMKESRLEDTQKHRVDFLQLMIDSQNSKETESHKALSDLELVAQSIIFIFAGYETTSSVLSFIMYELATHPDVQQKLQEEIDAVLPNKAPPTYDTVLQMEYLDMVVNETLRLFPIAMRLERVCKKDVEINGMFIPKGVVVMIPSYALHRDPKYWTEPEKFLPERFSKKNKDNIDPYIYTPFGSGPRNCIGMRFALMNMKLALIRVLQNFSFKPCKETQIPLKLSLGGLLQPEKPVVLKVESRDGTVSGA
Cytochrome P450 2D6, sequence (P10635 whole entry): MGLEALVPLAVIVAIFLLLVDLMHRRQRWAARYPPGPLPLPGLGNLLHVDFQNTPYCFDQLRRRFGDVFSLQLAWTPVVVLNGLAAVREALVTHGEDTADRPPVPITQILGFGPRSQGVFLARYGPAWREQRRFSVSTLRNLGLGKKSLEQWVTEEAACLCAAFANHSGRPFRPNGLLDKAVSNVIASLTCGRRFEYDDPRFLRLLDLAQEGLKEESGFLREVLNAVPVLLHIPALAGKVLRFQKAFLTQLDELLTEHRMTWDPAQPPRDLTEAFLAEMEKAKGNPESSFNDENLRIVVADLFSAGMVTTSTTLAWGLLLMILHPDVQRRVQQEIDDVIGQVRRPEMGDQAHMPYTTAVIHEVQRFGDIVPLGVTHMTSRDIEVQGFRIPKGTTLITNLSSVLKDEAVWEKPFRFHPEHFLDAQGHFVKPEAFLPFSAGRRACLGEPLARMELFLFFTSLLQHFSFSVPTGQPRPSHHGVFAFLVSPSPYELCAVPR

SMILES | ED50 [3] [mg/kg] | Ratio TD50/ED50 [5] | TD50 at 1 min [6] [mg/kg] | Time [7] [h] | Activity [8] | further results
COCC(C(=O)N1C=CN(c2cccc(Cl)c2)CC1)N1C(=O)CCC1=O (stereo unspecified) |  |  |  |  |  | Retention time [1]: 6.04 min; Drug metabolism [2]: Metabolite_Detected
COCC(C(=O)N1CCN(c2cccc(C)c2)CC1)N1C(=O)CCC1=O (stereo unspecified) | 47.7 | 4.5 | 213 | 0.25 | <=75% | Activity [4]: <=75%
COCC(C(=O)N1CCN(c2ccc(Cl)cc2)CC1)N1C(=O)CCC1=O (stereo unspecified) | 45.5 to 77 | 2.4 - 4.6 | 180 to 208 | 0.25 to 1 | <=75% | 
O=C(C(CO)N1C(=O)CCC1=O)N1CCN(c2ccc(C(F)(F)F)cc2)CC1 (stereo unspecified) |  |  |  |  |  | Efficacy [9]: 50%
COCC(C(=O)N1CCN(C)CC1)N1C(=O)CCC1=O (stereo unspecified) | 68.2 | >7.3 | > 500 | 0.25 | <=75% | 
COCC(C(=O)N1CCN(c2cccc(Cl)c2)CC1)N1C(=O)CCC1=O (stereo unspecified) | 26.1 to 32.7 | 6.9 - 7.3 | 192 to 226 | 0.25 to 0.5 | <=75% | Ratio TD50/ED50 [10]: 2.4 - 2.6; Retention time [1]: 5.72 min; Activity [4]: <=75%; ED50 [11]: 79.7 to 87 mg/kg; inhibition (INH) [12]: Not Active
COC[C@H](C(=O)N1CCN(c2ccc(C(F)(F)F)cc2)CC1)N1C(=O)CCC1=O | 21.1 to 22.1 | 8 - 9.2 | 167 to 194 | 0.25 to 1 |  | Ratio TD50/ED50 [10]: 1.9 - 2.1; ED50 [11]: 80.9 to 88.9 mg/kg
COCC(C(=O)N1CCN(c2cccc(C(F)(F)F)c2)CC1)N1C(=O)CCC1=O (stereo unspecified) |  |  |  |  | <=75% | Activity [13]: 50%; Retention time [1]: 6.08 min; inhibition (INH) [12]: Not Active; inhibition (INH) [14]: Not Active
CN1CC[C@]23c4c5ccc(O)c4O[C@H]2[C@@H](O)C=C[C@H]3[C@H]1C5 |  |  |  |  |  | Activity [15]: Active
COCC(C(=O)N1CCN(c2ccc(F)cc2)CC1)N1C(=O)CCC1=O (stereo unspecified) | 71.4 | 4.3 | 306 | 0.25 | <=75% | 
O=C(C(CO)N1C(=O)CCC1=O)N1CCN(c2cccc(C(F)(F)F)c2)CC1 (stereo unspecified) |  |  |  |  |  | Efficacy [9]: 50%
CCCC(CCC)C(=O)O [VALPROIC ACID] |  |  | 373 | 0.5 |  | Activity [16]: inactive; inhibition in vivo at 100 mg/kg [17]: 15.7%; Activity [18]: 151.5%; inhibition in vivo at 200 mg/kg [19]: 42.2%; Time [20]: 0.5 h; inhibition in vivo at 200 mg/kg [21]: 29.2%; inhibition in vivo at 150 mg/kg [22]: 25.8%; Activity [23]: 105%; Activity [24]: 121%
COC[C@@H](C(=O)N1CCN(c2ccc(C(F)(F)F)cc2)CC1)N1C(=O)CCC1=O | 37.9 to 49.2 | 5 - 6.4 | 243 to 246 | 0.25 to 0.5 |  | ED50 [11]: > 120 mg/kg
COCC(C(=O)N1C=CN(c2ccc(C(F)(F)F)cc2)CC1)N1C(=O)CCC1=O (stereo unspecified) |  |  |  |  |  | Retention time [1]: 6.23 min; Drug metabolism [25]: Metabolite_Detected
COCC(C(=O)N1C=CN(c2cccc(C(F)(F)F)c2)CC1)N1C(=O)CCC1=O (stereo unspecified) |  |  |  |  |  | Retention time [1]: 6.33 min; Drug metabolism [26]: Metabolite_Detected
COCC(C(=O)N1CCN(c2ccc(C)cc2)CC1)N1C(=O)CCC1=O (stereo unspecified) | 21.1 | 9.6 | 204 | 0.25 | <=75% | 
COCC(C(=O)N1CCN(c2cccc(OC)c2)CC1)N1C(=O)CCC1=O (stereo unspecified) | > 100 |  |  | 0.25 | <=75% | 
COCC(C(=O)N1CCN(c2cccc(Cl)c2Cl)CC1)N1C(=O)CCC1=O (stereo unspecified) | 38 to 54.7 | 4.8 - 5.9 | 224 to 261 | 0.25 to 0.5 | <=75% | 
CC[C@@H](C(N)=O)N1CCCC1=O [LEVETIRACETAM] |  | >33.8 | > 500 | 1 |  | ED50 [11]: > 500 mg/kg
CCC1(C)CC(=O)NC1=O (stereo unspecified) [ETHOSUXIMIDE] | 222 | 3.2 | 722 | 0.25 |  | ED50 [11]: > 500 mg/kg; Time [20]: 0.25 h
COC[C@@H](NC(C)=O)C(=O)NCc1ccccc1 [LACOSAMIDE] | 6.4 | 5.3 | 33.7 | 0.5 |  | Ratio TD50/ED50 [10]: 3.6; ED50 [11]: 9.4 mg/kg
